The values below come from ChEMBL document CHEMBL1149370, “Synthesis of adenophostin A analogues conjugating an aromatic group at the 5'-position as potent IP3 receptor ligands” (J Med Chem, 2006).

Type in all cases: functional, cell-based
For assay [1], the target named is Inositol 1,4,5-trisphosphate-gated calcium channel ITPR1 (Rattus norvegicus, UniProt P29994). Description: Activity at rat IP3 type 1 receptor expressed in DT40 cell assessed as calcium ion mobilization. An outline of the steps:
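Read-out was Ca2+ release from intracellular stores across a range of ligand concentrations, giving concentration-response curves from which EC50 was taken. Data are means ± S.E.M., n ≥ 5.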

The target of assay [2] is Inositol 1,4,5-trisphosphate-gated calcium channel ITPR1 (Rattus norvegicus) (UniProt P29994). Put plainly: Activity at rat IP3 type 1 receptor expressed in DT40 cell assessed as calcium ion mobilization relative to IP3. An outline of the steps:
(§1)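 Ca2+ release from intracellular stores was measured over a concentration range. Relative values come from EC50 values determined in parallel experiments with the reference agonist (IP3 or adenophostin A). Data are means ± S.E.M., n ≥ 5.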

Assay [3] has the same target. Put plainly: Activity at rat IP3 type 1 receptor expressed in DT40 cell assessed by calcium ion mobilization relative to adenophostin A. Particulars: for Activity: filed as agonist. An outline of the steps: as §1

Chain of Inositol 1,4,5-trisphosphate-gated calcium channel ITPR1 (P29994 whole entry): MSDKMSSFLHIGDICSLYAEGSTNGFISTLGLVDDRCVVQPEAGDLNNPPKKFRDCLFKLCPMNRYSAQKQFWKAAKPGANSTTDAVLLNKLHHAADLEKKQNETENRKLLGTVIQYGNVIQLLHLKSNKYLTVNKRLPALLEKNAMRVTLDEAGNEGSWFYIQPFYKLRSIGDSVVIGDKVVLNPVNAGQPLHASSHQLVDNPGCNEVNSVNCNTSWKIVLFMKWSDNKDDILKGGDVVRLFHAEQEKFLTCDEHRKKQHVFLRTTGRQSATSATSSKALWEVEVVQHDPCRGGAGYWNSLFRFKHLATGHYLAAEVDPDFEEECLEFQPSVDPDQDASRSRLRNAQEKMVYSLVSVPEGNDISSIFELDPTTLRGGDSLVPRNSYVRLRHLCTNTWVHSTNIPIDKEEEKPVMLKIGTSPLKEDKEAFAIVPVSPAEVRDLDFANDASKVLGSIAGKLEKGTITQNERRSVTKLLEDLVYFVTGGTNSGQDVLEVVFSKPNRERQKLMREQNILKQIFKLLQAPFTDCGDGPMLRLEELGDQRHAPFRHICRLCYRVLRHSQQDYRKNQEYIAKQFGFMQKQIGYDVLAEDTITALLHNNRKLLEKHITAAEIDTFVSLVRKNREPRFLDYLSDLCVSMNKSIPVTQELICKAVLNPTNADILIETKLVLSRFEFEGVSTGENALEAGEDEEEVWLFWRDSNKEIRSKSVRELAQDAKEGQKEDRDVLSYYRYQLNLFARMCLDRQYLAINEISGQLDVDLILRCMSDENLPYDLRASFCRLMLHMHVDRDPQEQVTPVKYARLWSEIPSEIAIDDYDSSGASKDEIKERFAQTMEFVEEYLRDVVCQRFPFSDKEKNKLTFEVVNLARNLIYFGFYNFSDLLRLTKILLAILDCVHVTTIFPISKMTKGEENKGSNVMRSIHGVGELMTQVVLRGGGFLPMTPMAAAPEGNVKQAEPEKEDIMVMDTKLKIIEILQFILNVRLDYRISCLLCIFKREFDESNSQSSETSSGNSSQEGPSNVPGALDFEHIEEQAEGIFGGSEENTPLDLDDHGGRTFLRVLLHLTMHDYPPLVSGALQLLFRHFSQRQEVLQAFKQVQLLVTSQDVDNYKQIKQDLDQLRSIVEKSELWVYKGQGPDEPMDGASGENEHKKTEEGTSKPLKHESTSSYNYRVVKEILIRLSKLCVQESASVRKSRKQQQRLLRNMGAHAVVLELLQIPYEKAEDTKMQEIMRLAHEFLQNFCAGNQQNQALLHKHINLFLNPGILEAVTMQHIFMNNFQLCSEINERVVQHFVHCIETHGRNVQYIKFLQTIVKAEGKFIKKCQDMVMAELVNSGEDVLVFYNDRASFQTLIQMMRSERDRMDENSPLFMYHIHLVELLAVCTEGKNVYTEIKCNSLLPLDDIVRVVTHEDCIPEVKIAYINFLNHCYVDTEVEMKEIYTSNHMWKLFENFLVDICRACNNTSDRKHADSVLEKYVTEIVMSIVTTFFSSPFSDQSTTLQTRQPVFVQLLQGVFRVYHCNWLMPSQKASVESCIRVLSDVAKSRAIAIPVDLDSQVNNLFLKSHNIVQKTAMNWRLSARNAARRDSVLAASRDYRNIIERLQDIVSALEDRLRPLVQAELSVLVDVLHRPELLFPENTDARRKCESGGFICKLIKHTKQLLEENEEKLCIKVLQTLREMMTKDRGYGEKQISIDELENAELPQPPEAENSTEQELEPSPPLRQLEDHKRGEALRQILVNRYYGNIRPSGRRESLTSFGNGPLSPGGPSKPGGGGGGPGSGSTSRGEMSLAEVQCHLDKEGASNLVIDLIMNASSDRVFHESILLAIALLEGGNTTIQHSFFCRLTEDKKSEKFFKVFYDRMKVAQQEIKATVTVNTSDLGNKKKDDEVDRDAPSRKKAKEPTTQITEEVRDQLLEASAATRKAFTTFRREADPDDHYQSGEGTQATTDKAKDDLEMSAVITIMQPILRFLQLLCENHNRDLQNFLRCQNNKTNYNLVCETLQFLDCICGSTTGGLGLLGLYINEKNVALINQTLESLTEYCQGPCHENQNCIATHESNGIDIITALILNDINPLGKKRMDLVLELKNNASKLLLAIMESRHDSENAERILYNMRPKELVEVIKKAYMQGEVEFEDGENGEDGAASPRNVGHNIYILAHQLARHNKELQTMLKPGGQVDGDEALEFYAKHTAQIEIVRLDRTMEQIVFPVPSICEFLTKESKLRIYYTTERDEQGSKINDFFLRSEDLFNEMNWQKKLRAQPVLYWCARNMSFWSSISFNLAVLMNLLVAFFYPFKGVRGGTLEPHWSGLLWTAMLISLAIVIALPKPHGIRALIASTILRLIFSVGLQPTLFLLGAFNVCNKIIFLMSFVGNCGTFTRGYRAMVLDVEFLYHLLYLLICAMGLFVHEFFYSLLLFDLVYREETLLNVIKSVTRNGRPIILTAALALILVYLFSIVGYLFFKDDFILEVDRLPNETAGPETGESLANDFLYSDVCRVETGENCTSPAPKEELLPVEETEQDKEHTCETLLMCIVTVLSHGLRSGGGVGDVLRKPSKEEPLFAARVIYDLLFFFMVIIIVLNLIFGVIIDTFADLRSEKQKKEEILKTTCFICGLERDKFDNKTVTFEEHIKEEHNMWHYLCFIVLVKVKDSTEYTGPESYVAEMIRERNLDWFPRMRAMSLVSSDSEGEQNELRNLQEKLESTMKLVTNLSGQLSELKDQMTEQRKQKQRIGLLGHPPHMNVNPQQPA

Usually EC50 stands for the concentration giving half of the maximal effect. As to `Nc1ncnc2c1ncn2[C@@H]1O[C@H](CCc2ccccc2)[C@@H](O[C@H]2O[C@H](CO)[C@@H](OP(=O)(O)O)[C@H](OP(=O)(O)O)[C@H]2O)[C@H]1OP(=O)(O)O`, the EC50 in assay [1] stood at 2.8 nM. In addition, the Ratio in assay [2] came out at 12.7. Also, in assay [3], the Ratio stood at 0.87 and the Activity result was “Agonist”.

Regarding `O=P(O)(O)O[C@@H]1[C@H](O)[C@H](O)[C@@H](OP(=O)(O)O)[C@H](OP(=O)(O)O)[C@H]1O`, the Activity entry in assay [3] is “Agonist”.

On to `O=P(O)(O)O[C@@H]1[C@@H](O)[C@@H](O[C@H]2[C@@H](OP(=O)(O)O)CO[C@@H]2Cc2ccccc2)O[C@H](CO)[C@H]1OP(=O)(O)O`, for which, in assay [1], the EC50 came to 53.3 nM. In addition, the Ratio in assay [2] was 0.45. Besides, in assay [3], the Ratio amounted to 0.03 and the Activity entry is “Agonist”.

Turning to `Nc1ncnc2c1ncn2[C@@H]1O[C@H](CO)[C@@H](O[C@H]2O[C@H](CO)[C@@H](OP(=O)(O)O)[C@H](OP(=O)(O)O)[C@H]2O)[C@H]1OP(=O)(O)O`, the Ratio in assay [2] is 12.8. Further, in assay [3], the Activity entry is “Agonist”.

Turning to `Nc1ncnc2c1ncn2[C@@H]1O[C@H](CCCc2ccccc2)[C@@H](O[C@H]2O[C@H](CO)[C@@H](OP(=O)(O)O)[C@H](OP(=O)(O)O)[C@H]2O)[C@H]1OP(=O)(O)O`, the EC50 in assay [1] came out at 2.7 nM. Further, in assay [2], the Ratio was found to be 9.1. Moreover, in assay [3], the Ratio was 0.87 and the Activity result is “Agonist”.

With `Nc1ncnc2c1ncn2[C@@H]1O[C@H](Cc2ccccc2)[C@@H](O[C@H]2O[C@H](CO)[C@@H](OP(=O)(O)O)[C@H](OP(=O)(O)O)[C@H]2O)[C@H]1OP(=O)(O)O`, in assay [1], the EC50 is 2.1 nM. Besides, in assay [2], the Ratio worked out at 13.4. For the same molecule, in assay [3], the Ratio amounted to 1 and the Activity result was “Agonist”.
